From ChEMBL document CHEMBL1154185 (J Med Chem, 2009)

Experiments:
B16-F10 = experiment: Growth inhibition of proapoptotic stimuli-sensitive mouse B16F10 cells after 72 hrs by MTT assay; assay type: functional, cell-based
In short: (§1)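 MTT assay. Cells were plated at 10,000–40,000 cells/mL and left 24 h to attach, then exposed to compound for 72 h (untreated controls). Formazan was read at 570 nm (reference 630 nm). Tested up to 10 μM (first panel) or up to 100 μM (second panel). Sextuplicate. U373 grown in MEM + 5% FBS; Hs683, SK-MEL-28 and B16F10 in RPMI + 10% FBS.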

[1] = Growth inhibition of proapoptotic stimuli-resistant human U373 cells after 72 hrs by MTT assay; assay type: functional, cell-based, U-373MG ATCC; in short: as §1
A549 = experiment: Growth inhibition of proapoptotic stimuli-resistant human A549 cells after 72 hrs by MTT assay; assay type: functional, cell-based
In short: (§2)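 Cells plated 24 h in 96-well plates (10,000-40,000 cells/mL by cell type) in MEM (5% or 10% heat-inactivated FBS; with 100 μM non-essential amino acids for WI-38 and NHDF) or RPMI 10% FBS (A549), then exposed 72 h to compound up to 100 μM; MTT reduction read at 570 nm (reference 630 nm); sextuplicate.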

SK-MEL-28 = experiment: Growth inhibition of proapoptotic stimuli-resistant human SK-MEL-28 cells after 72 hrs by MTT assay; assay type: functional, cell-based; in short: as §1
[2] = Growth inhibition of proapoptotic stimuli-resistant human OE21 cells after 72 hrs by MTT assay; assay type: functional, cell-based
[3] = Growth inhibition of proapoptotic stimuli-sensitive human Hs683 cells after 72 hrs by MTT assay; assay type: functional, cell-based, Hs 683; in short: as §1
[4] = Growth inhibition of human WS1 cells after 72 hrs by MTT assay; assay type: cell-based; conditions: WS1, 72 h; in short: as §2
NHDF = experiment: Growth inhibition of human NHDF after 72 hrs by MTT assay; assay type: cell-based; in short: as §2
[5] = Growth inhibition of human WI38 cells after 72 hrs by MTT assay; assay type: cell-based; conditions: WI-38, 72 h; in short: as §2

SMILES | IC50 (B16-F10; Mus musculus, B16-F10, 72 h) [µM] | IC50 (SK-MEL-28; Homo sapiens, SK-MEL-28, 72 h) [µM] | IC50 (B16-F10; b16-f10) [µM] | IC50 (A549; a549) [µM] | IC50 (SK-MEL-28; sk-mel-28) [µM] | IC50 ([1]; Homo sapiens, U373 MG, 72 h) [µM] | IC50 (A549; Homo sapiens, A549, 72 h) [µM] | IC50 ([2]; Homo sapiens, OE21, 72 h) [µM] | IC50 ([3]; Homo sapiens, Hs 683, 72 h) [µM] | IC50 [4] [µM] | IC50 (NHDF) [µM] | IC50 [5] [µM] | IC50 ([1]; u-373mg atcc) [µM] | IC50 ([2]; oe21) [µM] | IC50 ([3]; hs 683) [µM]
O[C@H]1[C@H]2c3cc4c(cc3CN3CCC(=C[C@H]1O)[C@H]23)OCO4 | > 10 | > 10 |  |  |  | > 10 | > 10 | > 10 | > 10 |  |  |  |  |  | 
CC(=O)O[C@H]1C=C2CCN3Cc4cc5c(cc4[C@H]([C@@H]1O)[C@@H]23)OCO5 | > 10 | > 10 |  |  |  | > 10 | > 10 | > 10 | > 10 | > 100 | > 100 | 88.5 |  |  | 
O=C1c2cc3c(cc2[C@@H]2[C@H](O)[C@@H](O)C[C@H]4CCN1[C@H]42)OCO3 | > 10 | > 10 |  |  |  | > 10 | > 10 | > 10 | > 10 |  |  |  |  |  | 
CC(=O)O[C@H]1[C@H]2c3cc4c(cc3CN3CCC(=C[C@@H]1OC(C)=O)[C@H]23)OCO4 | > 10 | > 10 |  |  |  | > 10 | > 10 | > 10 | > 10 |  |  |  |  |  | 
C1=C2CCN3Cc4cc5c(cc4[C@H](CC1)[C@@H]23)OCO5 [LYCORENE] | > 10 | > 10 |  |  |  | > 10 | > 10 | > 10 | > 10 |  |  |  |  |  | 
c1cc2c3c(c1)-c1cc4c(cc1CN3CC2)OCO4 [ANHYDROLYCORINE] | > 10 | > 10 |  |  |  | 5.1 | 4.5 | 8.8 | 7.1 | 23.7 | 26.6 | 30.1 |  |  | 
O[C@H]1[C@H]2c3cc4c(cc3CN3CC[C@@H](C[C@@H]1O)[C@H]23)OCO4 | > 10 | > 10 |  |  |  | > 10 | > 10 | > 10 | > 10 |  |  |  |  |  | 
COc1cc2c(cc1O)CN1CCC3=CC[C@@H](O)[C@@H]2[C@@H]31 [NORPLUVINE] | > 10 | > 10 |  |  |  | > 10 | > 10 | > 10 | > 10 |  |  |  |  |  | 
CC(=O)O[C@H]1[C@H]2c3cc4c(cc3CN3CC[C@H](C[C@@H]1OC(C)=O)[C@H]23)OCO4 | > 10 | > 10 |  |  |  | > 10 | > 10 | > 10 | > 10 |  |  |  |  |  | 
O[C@H]1[C@H]2c3cc4c(cc3CN3CC[C@H](C[C@@H]1O)[C@H]23)OCO4 | > 10 | > 10 |  |  |  | > 10 | > 10 | > 10 | > 10 |  |  |  |  |  | 
COC1=C[C@@H]2CCN3Cc4cc5c(cc4[C@@H]([C@H]23)[C@@H]1O)OCO5 [AMARBELLISINE] | 6.7 | 8.3 |  |  |  |  | 7.2 |  | 8.3 | 97.6 | > 100 | > 100 |  |  | 
C1=C2CCN3Cc4cc5c(cc4[C@H]([C@@H]4O[C@H]14)[C@@H]23)OCO5 | 4.6 | 9.5 |  |  |  | 2.4 | 3.4 | 8.5 | 3.3 | 36.8 | 9.3 | 28.6 |  |  | 

The next lines start with results.

IC50 (B16-F10; Mus musculus, B16-F10, 72 h) [µM] | IC50 (SK-MEL-28; Homo sapiens, SK-MEL-28, 72 h) [µM] | IC50 (B16-F10; b16-f10) [µM] | IC50 (A549; a549) [µM] | IC50 (SK-MEL-28; sk-mel-28) [µM] | SMILES | IC50 ([1]; Homo sapiens, U373 MG, 72 h) [µM] | IC50 (A549; Homo sapiens, A549, 72 h) [µM] | IC50 ([2]; Homo sapiens, OE21, 72 h) [µM] | IC50 ([3]; Homo sapiens, Hs 683, 72 h) [µM] | IC50 [4] [µM] | IC50 (NHDF) [µM] | IC50 [5] [µM] | IC50 ([1]; u-373mg atcc) [µM] | IC50 ([2]; oe21) [µM] | IC50 ([3]; hs 683) [µM]
> 10 | > 10 |  |  |  | CC(=O)O[C@H]1[C@H]2c3cc4c(cc3CN3CC[C@@H](C[C@@H]1OC(C)=O)[C@H]23)OCO4 | > 10 | > 10 | > 10 | > 10 |  |  |  |  |  | 
7.5 | > 10 |  |  |  | COc1cc2c(cc1O)[C@@H]1[C@H](O)[C@@H](O)C=C3CCN(C2)[C@H]31 [PSEUDOLYCORINE] |  |  |  | 7.9 | 79.1 | 66.9 | 44 |  |  | 
 |  | > 10 | > 10 | > 10 | C[N+]12CCC3=C[C@H](O)[C@@H](O)[C@@H](c4cc5c(cc4C1)OCO5)[C@@H]32 (some centres not stated) |  |  |  |  |  |  |  | > 10 | > 10 | > 10
6.9 | > 10 |  |  |  | O[C@H]1[C@H]2c3cc4c(cc3CN3CCC(=C[C@@H]1Cl)[C@H]23)OCO4 | 2.3 | 3.8 | 9.6 | 3.1 | > 100 | 72.1 | 46 |  |  | 
> 10 | > 10 |  |  |  | O[C@@H]1CC=C2CCN3Cc4cc5c(cc4[C@H]1[C@@H]23)OCO5 [CARANINE] | > 10 | > 10 | > 10 | > 10 |  |  |  |  |  | 
> 10 | > 10 |  |  |  | [O-]c1cc2c3c(c1)c1cc4c(cc1c[n+]3CC2)OCO4 [UNGEREMINE] | 8.3 | > 10 | > 10 | > 10 |  |  |  |  |  | 
> 10 | > 10 |  |  |  | CC(=O)O[C@H]1[C@H]2c3cc4c(cc3CN3CCC(=C[C@@H]1O)[C@H]23)OCO4 | > 10 | > 10 | > 10 | > 10 |  |  |  |  |  | 
> 10 | > 10 |  |  |  | O=C1C=C2CCN3Cc4cc5c(cc4[C@H]([C@@H]1O)[C@@H]23)OCO5 | > 10 |  | > 10 | > 10 |  |  |  |  |  | 
